# Data as given in paper PMC11253873 (RSC Medicinal Chemistry, 2024).
# Where “and” joins values, the source holds several entries; their conditions need not be identical. Equal entries are not always repeated.
# How the values were obtained:
# Mtb H37Rv = assay: microbe, parasite or virus in culture; assay type: cell-based, Mycobacterium tuberculosis; conditions: Mycobacterium tuberculosis, H37RV, 336 h, read-out: Mtb MIC
# HepG2 cells = assay: HepG2 cell inhibition; assay type: cell-based; conditions: Homo sapiens, HepG2, 24 h, read-out: HepG2 IC50
# [1] = test system: MEP pathway in P. falciparum parasites; assay: IPP rescue of inhibitor-treated P. falciparum; assay type: cell-based, Plasmodium falciparum; conditions: 125 μM IPP added to media
# In short: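 The rescue format is the standard 3-day growth assay with 125 μM IPP present throughout. Parasites are at 0.5% parasitemia and 2% hematocrit in supplemented RPMI-1640/Albumax, under 5% O2/5% CO2/90% N2 at 37 °C, with 1.2 nM–492.4 μM test compound. Growth is measured as PicoGreen DNA fluorescence and fitted to a 4-parameter dose–response curve. Technical duplicates, biological triplicate.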
# [2] = test system: had1 mutant Pf strain (E1-C12); assay: Growth inhibition of fosmidomycin-resistant had1 mutant P. falciparum; assay type: cell-based, Plasmodium falciparum; conditions: had1 mutant versus wild type 3D7
# In short: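 Asynchronous cultures of wild-type 3D7 and fosmidomycin-resistant had1 strain E1-C12 are kept at 2% hematocrit in supplemented RPMI-1640 with 0.5% Albumax, under 5% O2/5% CO2/90% N2 at 37 °C. Parasites are diluted to 0.5% parasitemia and exposed to 1.2 nM–492.4 μM test compound from the start. After 3 days, DNA is read with PicoGreen (ex 485/em 528 nm). IC50 comes from a 4-parameter nonlinear fit. Technical duplicates, biological triplicate.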
smiles,measurement,setting,value
"COc1ccc(C(C)ON(CCC(c2ccc(Cl)c(Cl)c2)P(=O)(OCOC(=O)C(C)(C)C)OCOC(=O)C(C)(C)C)C(C)=O)cc1 (stereo not shown) [Compound 7l, ({[1-(3,4-Dichlorophenyl)-3-{N-[1-(4-methoxyphenyl)ethoxy]acetamido}propyl]({[(2,2-dimethylpropanoyl)oxy]methoxy})phosphoryl}oxy)methyl 2,2-dimethylpropanoate]",MIC,Mtb H37Rv,4.6 µg/mL
same,IC50,HepG2 cells,> 100 µg/mL and > 140 µM
same,IPP rescue of growth of drug-treated P. falciparum parasites,[1],rescues the growth
same,cross resistance of fosmidomycin-resistant had1 mutant Pf strain,[2],displayed increased resistance
